Publication PMC4351919 (Journal of biological inorganic chemistry : JBIC : a …, 2014)

How the values were obtained:
[1] = Determination of aqueous solubility; type: physicochemical; settings: Milli-Q water, room temperature
In short: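 Modified OECD method. Saturated solutions made in Milli-Q water at room temperature with repeated ultrasonication. Undissolved material removed through a 0.45 μm filter. Filtrate diluted in 1 % HNO3, and platinum quantified by ICP-MS (RF 1500 W, 194Pt/195Pt monitored, Re internal isotope, 10 replicates) to calculate solubility.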

[2] = Lipophilicity as chromatographic retention factor log kw; type: physicochemical; settings: RP-HPLC, extrapolated to 0 % MeOH
In short: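 RP-HPLC on a C18 column (4.6 × 250 mm, 5 μm) at 25 °C, 1 ml/min, isocratic 0.1 % TFA(aq)/MeOH, UV 210 nm, with uracil for dead time t0. Each compound run in triplicate at ≥3 MeOH compositions; k = (tR − t0)/t0. log kw obtained by linear extrapolation of log k versus %MeOH to 0 % MeOH.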

[3] = type: in vivo, Balb/c mice; settings: CT-26-bearing mice
[4] = Tissue distribution of platinum after single dose oral administration; type: in vivo, Balb/c mice; settings: 2 h after single oral dose 40 mg/kg, mice
[5] = tested on: CT-26 cells; assay: Anticancer activity against CT-26 cells in vivo; set-up: species or system Balb/c mice; settings: CT-26-bearing mice, i.p. days 4, 7, 11, 14; 8.5 mg/kg for 1, 10 mg/kg for 2
In short: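 CT-26 cells (5 × 10^5) injected s.c. into right flank of female Balb/c mice. Test compound given i.p. as freshly prepared aqueous solution on days 4, 7, 11 and 14. Daily distress checks. Tumor size measured regularly by caliper; volume = length × width²/2. Mice sacrificed at day 15, 24 h after last dose.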

[6] = Lipophilicity as n-octanol/water partition coefficient; type: physicochemical; settings: shake flask
In short: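 Modified OECD shake-flask method. Compound dissolved in water pre-saturated with 1-octanol, and aqueous Pt measured by ICP-MS after dilution in 1 % HNO3. Solution then mixed 1:1 with water-saturated 1-octanol and shaken 1 h. After phase separation, aqueous Pt re-measured; octanol content taken as the loss from the stock to give log Po/w.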

[7] = tested on: SW480; settings: read-out: IC50 (SW480); MTT assay, 96 h exposure; cited from earlier work
[8] = tested on: CH1; settings: read-out: IC50 (CH1); MTT assay, 96 h exposure; cited from earlier work
[9] = tested on: murine colon cancer cell model CT-26; assay: Cytotoxicity assay; type: cell-based; settings: MTT assay, 72 h exposure; for IC50: read-out: IC50 mean ± SD, CT-26
In short: (§1)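 Cells (L1210 in RPMI 1640; CT-26 in DMEM/F12; both with 10 % FCS, 37 °C, 5 % CO2) seeded at 2 × 10^3/well and allowed 24 h recovery. 10 mM DMSO stocks serially diluted in medium; final DMSO ≤0.5 %. After 72 h exposure, viability read by MTT (EZ4U). IC50 reported as mean ± SD of at least three independent experiments.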

[10] = SEC-ICP-MS study in mice serum after single dose oral administration; type: in vivo; settings: serum 2 h after single oral dose
In short: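 Balb/c mice dosed orally once at 40 mg/kg (water, 1 % DMSO). Under anesthesia at 2 h, blood taken by heart puncture; serum isolated (3000 rpm, 10 min, twice), stored at −20 °C, then diluted in PBS. SEC on Superdex 200 (10–600 kDa), 100 mmol/l ammonium acetate pH 7.4, 0.7 ml/min, with online ICP-MS Pt trace. References: compounds in PBS, fresh or after 1 and 24 h at 37 °C.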

[11] = tested on: murine leukemia model L1210; assay: Cytotoxicity assay; type: cell-based; settings: read-out: IC50 mean ± SD, L1210; MTT assay, 72 h exposure
In short: as §1

[12] = tested on: A549; settings: read-out: IC50 (A549); MTT assay, 96 h exposure; cited from earlier work
[13] = 15 min after oral application, clinical trials; cited from earlier work
[14] = cited from earlier work

SMILES | Aqueous solubility [1] [mg/mL] | Lipophilicity (log kw) [2] | Percentage of platinum amount found in serum relative to the administered platinum dose [4] | Platinum level in serum [4] | Lipophilicity (log Po/w) [6] | IC50 [7] [µM] | IC50 [8] [µM] | IC50 [9] [µM] | IC50 [11] [µM] | IC50 [12] [µM] | other results
[NH2][Pt]1([NH2])([O]C(=O)CCC(=O)NC2CCCC2)([O]C(=O)CCC(=O)NC2CCCC2)[O]C(=O)C2(CCC2)C(=O)[O]1 [Compound 2, (OC-6-33)-diammine(cyclobutane-1,1-dicarboxylato)bis((4-cyclopentylamino)-4-oxobutanoato)platinum(IV)] | 10.2 ± 0.04 | 2.99 ± 0.06 | ~ 1.5 % Pt | ~ 0.15 μg/ml | 0.77 ± 0.06 | > 500 | 15 ± 5 | > 50 | > 50 | > 500 | Platinum in liver, kidney and serum after i.p. versus oral administration ([3]; 10 mg/kg i.p. vs 40 mg/kg p.o., multiple dose): tenfold higher; Platinum concentrations in all tissues after oral application ([3]; multiple dose p.o. 40 mg/kg, day 15): < 0.5 µg/g; Platinum accumulation in all organ samples [4]: less than 0.5 μg/g; In vivo anticancer activity (tumor volume), intraperitoneal application [5]: inactive; Free intact platinum(IV) complex in serum [10]: ~ 5%
CC[NH][Pt]([Cl])([Cl])([NH]CC)([O]C(=O)CCC(=O)OCC)[O]C(=O)CCC(=O)OCC [Compound 1, (OC-6-33)-dichloridobis((4-ethoxy)-4-oxobutanoato)bis(ethylamine)platinum(IV)] | 1.94 ± 0.02 | 2.87 ± 0.01 | ~ 16 % Pt | ~ 2 μg/ml | 0.72 ± 0.03 | 0.3 ± 0.05 | 0.061 ± 0.015 | 5.7 ± 0.2 | 1.5 ± 0.4 | 1 ± 0.4 | Increase of platinum level in tumor at the higher oral dose ([3]; 51.7 vs 34.1 mg/kg p.o., multiple dose): up to 30%; Platinum level in blood pellet [4]: ~ 1 μg/g; Platinum level in kidneys [4]: ~ 4 μg/g; Platinum level in liver [4]: ~ 9 μg/g; Platinum level in lungs [4]: ~ 1 μg/g
CC(=O)[O][Pt]([NH2])([Cl])([Cl])([NH]C1CCCCC1)[O]C(C)=O [Satraplatin, (OC-6-43)-bis(acetato)amminedichlorido(cyclohexylamine)platinum(IV), reference compound] | 0.10 ± 0.01 | 1.49 ± 0.03 | ~ 4 % Pt | – | 0.23 ± 0.01 | 1.5 ± 0.1 | 0.1 ± 0.02 | 2.9 ± 0.3 | 2.5 ± 0.2 | 6.4 ± 0.4 | Times lower platinum concentrations in the investigated tissues than compound 1 [4]: 2-3 times; Parent drug in patients' plasma ultrafiltrate [13]: no parent drug was detected; Fold more active than 1 in CT-26 cells [9]: ~ 2 fold; Presence of intact parent drug in serum [10]: absence of intact satraplatin
N.N.O=C([O-])C1(C(=O)[O-])CCC1.[Pt+2] [carboplatin] | – | – | – | – | – | – | – | – | – | – | Injected dose recovered in urine [14]: ~90%
